Reference: ChEMBL document CHEMBL1138917, “FK506-binding protein ligands: structure-based design, synthesis, and neurotrophic/neuroprotective properties of substituted 5,5-dimethyl-2-(4-thiazolidine)carboxylates” (2006)
Active and inactive are the calls of the source. No cut-off for these calls is given here.

What was measured:
[1] = target: T1, Peptidyl-prolyl cis-trans isomerase FKBP4 (Homo sapiens) (UniProt Q02790); assay: Increase in neurite outgrowth in chick embryo dorsal root ganglion at 1 pM in presence of NGF; assay type: functional, tissue-based; conditions: Gallus gallus, target entry is the homologue from another species
T1 sequence (whole entry): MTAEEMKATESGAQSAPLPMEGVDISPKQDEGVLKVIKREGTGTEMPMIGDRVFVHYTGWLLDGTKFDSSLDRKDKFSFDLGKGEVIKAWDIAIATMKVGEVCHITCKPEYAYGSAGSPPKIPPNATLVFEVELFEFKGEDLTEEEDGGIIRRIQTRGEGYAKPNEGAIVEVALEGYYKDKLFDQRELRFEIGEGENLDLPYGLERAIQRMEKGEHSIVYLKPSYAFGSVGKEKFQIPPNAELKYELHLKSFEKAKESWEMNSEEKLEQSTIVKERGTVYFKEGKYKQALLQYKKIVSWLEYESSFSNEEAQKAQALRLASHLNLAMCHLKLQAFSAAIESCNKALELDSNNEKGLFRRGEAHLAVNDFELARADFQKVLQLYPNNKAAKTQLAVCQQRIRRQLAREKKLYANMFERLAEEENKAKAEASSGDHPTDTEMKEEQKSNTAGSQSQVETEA
In short: (§1)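 DRGs from 8-day chick embryos, on rat tail collagen-coated flasks, 5-6 per flask; after 1 h attachment at 37 °C, 5% CO2, treated with compound plus 0.15 ng/mL NGF in DMEM for 48 h. DMSO stock 1 mM, final DMSO below 10^-7 M. Phase-contrast scoring of neurite number and length, averaged over 15-18 ganglia; NGF-only controls; one-way ANOVA with Student-Newman-Keuls.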

[2] = target: T1, Peptidyl-prolyl cis-trans isomerase FKBP4 (Homo sapiens); assay: Increase in neurite outgrowth in chick embryo dorsal root ganglion at 100 pM in presence of NGF; assay type: functional, tissue-based; conditions: Gallus gallus, target entry is the homologue from another species; in short: as §1
[3] = target: T1, Peptidyl-prolyl cis-trans isomerase FKBP4 (Homo sapiens); assay: Increase in neurite outgrowth in chick embryo dorsal root ganglion in absence of NGF; assay type: functional, tissue-based; conditions: Gallus gallus, target entry is the homologue from another species
[4] = target: T1, Peptidyl-prolyl cis-trans isomerase FKBP4 (Homo sapiens); assay: Decrease in neurite outgrowth in chick embryo dorsal root ganglion at 1 nM in presence of NGF; assay type: functional, tissue-based; conditions: Gallus gallus, target entry is the homologue from another species; in short: as §1
[5] = target: T1, Peptidyl-prolyl cis-trans isomerase FKBP4 (Homo sapiens); assay: Increase in neurite outgrowth in chick embryo dorsal root ganglion in presence of NGF; assay type: functional, tissue-based; conditions: Gallus gallus, target entry is the homologue from another species; in short: as §1
[6] = system: Mus musculus; assay: Neuroprotective activity against 6-OHDA-induced Kunming mouse peripheral sympathetic nerve injury measured as norepinephrine content in submandibular gland at 10 mg/kg, sc; assay type: functional; conditions: route subcutaneous
In short: (§2)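 Adult female Kunming mice, 22 g, lesioned with 6-OHDA 8 mg/kg i.p.; compound given s.c. 4 h before lesion and daily for 4 further days; vehicle controls. Killed 2 weeks after last dose; both submandibular glands weighed and homogenized with 3,4-dihydroxybenzylamine internal standard, centrifuged 30 min; norepinephrine in supernatant by HPLC-ECD, µg/g wet weight; mean ± SEM.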

[7] = system: Mus musculus; assay: Neuroprotective activity against 6-OHDA-induced Kunming mouse peripheral sympathetic nerve injury measured as norepinephrine content in submandibular gland at 2 mg/kg, sc; assay type: functional; conditions: route subcutaneous; in short: as §2

Structure (SMILES) | Activity [1] | Activity [2] | other results
CCC(C)(C)C(=O)C(=O)N1[C@H](C(=O)OC/C=C/c2ccccc2)CSC1(C)C | Active | Active | –
CCCCCCC(=O)C(=O)N1[C@H](C(=O)OCCc2ccccc2Cl)CSC1(C)C | Active | Active | –
CCCCCCC(=O)C(=O)N1[C@H](C(=O)OCCCc2ccccc2)CSC1(C)C | Active | Active | –
C=CC[C@@H]1/C=C(\C)C[C@H](C)C[C@H](OC)[C@H]2O[C@@](O)(C(=O)C(=O)N3CCCC[C@H]3C(=O)O[C@H](/C(C)=C/[C@@H]3CC[C@@H](O)[C@H](OC)C3)[C@H](C)[C@@H](O)CC1=O)[C@H](C)C[C@@H]2OC [TACROLIMUS ANHYDROUS] | – | – | Activity [7]: 2.33 µg/g

Continued, in another order:

Activity [1] | Activity [2] | Structure (SMILES) | other results
Active | Active | CC(C)(C)C(=O)C(=O)N1[C@H](C(=O)OCCCc2ccccc2)CSC1(C)C | –
Active | Active | CC(C)(C)C(=O)C(=O)N1[C@H](C(=O)OCCCc2cccnc2)CSC1(C)C | Activity [3]: inactive; Activity [4]: Active; Activity [5]: Dose-dependent effect; Activity [6]: 2.31 µg/g
Active | Active | C=CCCCCCCCCOC(=O)[C@@H]1CSC(C)(C)N1C(=O)C(=O)C(C)(C)C | –
